The text below walks through data of ChEMBL document CHEMBL4680226, “Design, synthesis, and evaluation of N-phenyl-4-(2-phenylsulfonamido)-benzamides as microtubule-targeting agents in drug-resistant cancer cells, displaying HDAC inhibitory response” (Eur J Med Chem, 2020).

For assay [1], the system named is KB-VIN. As to the kind of experiment: Induction of apoptosis in human KB-VIN cells assessed as increase in cleaved caspase-8 expression at 0.05 uM measured after 48 hrs by Western blot analysis. It counts as functional, cell-based. An outline of the steps: (§1)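 Resistant KB cells attached overnight, then drug-treated at the stated concentrations and times (24 h or 48 h). Lysates were immunoblotted for cleaved PARP, caspase-3, -8 and -9, and γH2AX, with anti-mouse or anti-rabbit IgG secondaries.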
On the technique in general: Immunoblotting shows a protein as a band on a membrane.

For assay [2], the system named is KB7D. The assay is described as follows: Induction of apoptosis in human KB7D cells assessed as increase in activated gammaH2AX expression at 0.1 to 0.5 uM measured after 24 hrs by Western blot analysis. To be noted: dose 0.1-0.5 µM. It counts as functional, cell-based. Summed up: as §1
Assay [3] relates to KB-VIN. The assay is described as follows: Induction of apoptosis in human KB-VIN cells assessed as increase in cleaved PARP expression at 0.1 to 0.5 uM measured after 24 hrs by Western blot analysis. It counts as functional, cell-based. To be noted: dose 0.1-0.5 µM. An outline of the steps:
as §1

In a further assay the target is T1, Histone deacetylase 8 (Homo sapiens, UniProt Q9BY41).
T1 sequence (Q9BY41 whole entry): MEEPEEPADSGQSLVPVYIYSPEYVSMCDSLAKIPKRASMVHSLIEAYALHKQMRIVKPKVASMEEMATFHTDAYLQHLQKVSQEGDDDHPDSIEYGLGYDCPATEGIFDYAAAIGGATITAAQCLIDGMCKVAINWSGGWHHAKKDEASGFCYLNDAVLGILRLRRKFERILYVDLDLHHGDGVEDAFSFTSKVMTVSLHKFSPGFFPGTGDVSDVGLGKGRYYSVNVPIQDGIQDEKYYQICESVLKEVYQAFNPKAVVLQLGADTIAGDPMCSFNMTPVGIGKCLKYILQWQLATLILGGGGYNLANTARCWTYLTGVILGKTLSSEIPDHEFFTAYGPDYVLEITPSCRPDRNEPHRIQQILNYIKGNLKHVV
The assay is described as follows: Inhibition of human recombinant HDAC8 using RHKAcKAc-AMC as substrate measured after 60 mins by fluorescence assay.

In assay [4] the test system is KB-VIN. The assay is described as follows: Induction of apoptosis in human KB-VIN cells assessed as increase in cleaved caspase-9 expression at 0.05 uM measured after 48 hrs by Western blot analysis. It is filed as functional, cell-based. An outline of the steps: as §1
For assay [5], the system named is KB7D. The assay is described as follows: Induction of apoptosis in human KB7D cells assessed as increase in activated gammaH2AX expression by Western blot analysis. It is filed as functional, cell-based. Summed up:
as §1

For assay [6], the system named is KB7D. The assay is described as follows: Induction of apoptosis in human KB7D cells assessed as increase in cleaved caspase-3 expression at 0.01 to 0.1 uM measured after 48 hrs by Western blot analysis. It is filed as functional, cell-based. To be noted: dose 0.01-0.1 µM. An outline of the steps: as §1
The test system of assay [7] is KB7D. As to the kind of experiment: Induction of apoptosis in human KB7D cells assessed as increase in cleaved caspase-8 expression at 0.01 to 0.1 uM measured after 48 hrs by Western blot analysis. It is filed as functional, cell-based. To be noted: dose 0.01-0.1 µM. An outline of the steps:
as §1

For a further assay, the target named is Histone deacetylase 2 (Homo sapiens, UniProt Q92769). As to the kind of experiment: Inhibition of recombinant human C-terminal GST-tagged HDAC2 (1 to 488 residues) expressed in baculovirus infected insect cells using RHKKAc-AMC as substrate measured after 60 mins by fluorescence assay.
Sequence of Histone deacetylase 2 (Q92769 whole entry, the tested form may be a part): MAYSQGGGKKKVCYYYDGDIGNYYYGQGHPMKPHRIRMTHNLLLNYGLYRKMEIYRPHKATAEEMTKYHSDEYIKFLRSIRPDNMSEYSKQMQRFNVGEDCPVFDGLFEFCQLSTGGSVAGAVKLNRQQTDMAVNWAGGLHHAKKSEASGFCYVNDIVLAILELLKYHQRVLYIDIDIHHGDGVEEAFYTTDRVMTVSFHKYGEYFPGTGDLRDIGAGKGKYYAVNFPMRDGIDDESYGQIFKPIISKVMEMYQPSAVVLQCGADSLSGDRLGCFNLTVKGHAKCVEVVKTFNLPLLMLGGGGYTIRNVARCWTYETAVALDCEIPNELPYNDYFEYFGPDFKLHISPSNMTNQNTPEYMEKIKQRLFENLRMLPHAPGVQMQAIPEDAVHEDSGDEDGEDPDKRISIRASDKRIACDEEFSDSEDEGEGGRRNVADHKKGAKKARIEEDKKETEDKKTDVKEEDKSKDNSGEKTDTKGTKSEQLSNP
The target of a further assay is Histone deacetylase 1 (Homo sapiens, UniProt Q13547). The assay is described as follows: Inhibition of recombinant human full-length C-terminal FLAG-His tagged HDAC1 (1 to 482 residues) expressed in Sf21 insect cells using RHK-K(Ac)-AMC as substrate measured after 60 mins by fluorescence assay.
Sequence of Histone deacetylase 1 (Q13547 whole entry, the tested form may be a part): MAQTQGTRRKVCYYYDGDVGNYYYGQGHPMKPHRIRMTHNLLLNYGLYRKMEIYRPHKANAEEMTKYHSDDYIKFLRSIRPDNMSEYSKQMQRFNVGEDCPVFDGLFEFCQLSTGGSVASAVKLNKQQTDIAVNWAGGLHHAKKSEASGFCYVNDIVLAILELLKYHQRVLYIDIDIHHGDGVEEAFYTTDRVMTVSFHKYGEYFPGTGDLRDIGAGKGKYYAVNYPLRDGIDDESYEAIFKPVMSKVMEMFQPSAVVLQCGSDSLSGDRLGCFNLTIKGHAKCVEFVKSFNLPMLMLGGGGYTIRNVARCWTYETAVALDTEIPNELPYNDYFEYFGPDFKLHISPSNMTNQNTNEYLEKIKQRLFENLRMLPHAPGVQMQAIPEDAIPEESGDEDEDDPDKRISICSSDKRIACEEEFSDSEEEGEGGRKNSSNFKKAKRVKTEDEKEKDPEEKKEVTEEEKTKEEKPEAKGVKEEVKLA
In assay [8] the test system is KB-VIN. As to the kind of experiment: Induction of apoptosis in human KB-VIN cells assessed as increase in cleaved PARP expression at 0.05 uM measured after 48 hrs by Western blot analysis. It is filed as functional, cell-based. An outline of the steps:
as §1

Assay [9] deals with KB-VIN. The assay is described as follows: Induction of apoptosis in human KB-VIN cells assessed as increase in activated gammaH2AX expression at 0.05 uM measured after 48 hrs by Western blot analysis. It counts as functional, cell-based. An outline of the steps: as §1
In assay [10] the target is T2, Tubulin (Homo sapiens) (UniProt P68371+Q9H4B7+P0DPH7+P68366+Q13509+Q71U36+P04350+Q3ZCM7+P07437+P68363+Q9BQE3+Q6PEY2+Q13885+Q9BVA1+Q9BUF5). As to the kind of experiment: Induction of microtubule disruption in human KB-VIN cells assessed as polymerized fraction at 0.1 uM measured after 16 hrs by SDS-PAGE analysis (reference value: 23.1 to 25.5%). It is filed as cell-based. An outline of the steps:
(§2)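 KB-Vin or KB-7D cells treated 16 h, then lysed 5 min at 37 °C in the dark in hypotonic buffer (1% NP-40, 1 mmol/L MgCl2, 2 mmol/L EGTA, 50 mmol/L Tris-HCl pH 6.8, protease inhibitors). Spun 13000 rpm, 10 min, room temperature. Soluble supernatant and resuspended polymerized pellet run on SDS-PAGE.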

The subject of assay [11] is KB-VIN. As to the kind of experiment: Induction of apoptosis in human KB-VIN cells assessed as increase in activated gammaH2AX expression by Western blot analysis. It is filed as functional, cell-based. Summed up: as §1
For assay [12], the system named is KB-VIN. As to the kind of experiment: Induction of apoptosis in human KB-VIN cells assessed as increase in cleaved caspase-3 expression by Western blot analysis. It is filed as functional, cell-based. An outline of the steps:
as §1

For assay [13], the system named is KB-VIN. As to the kind of experiment: Induction of apoptosis in human KB-VIN cells assessed as increase in cleaved caspase-9 expression by Western blot analysis. It is filed as functional, cell-based. An outline of the steps:
as §1

Assay [14] has as its system KB-VIN. As to the kind of experiment: Induction of apoptosis in human KB-VIN cells assessed as increase in cleaved caspase-9 expression at 0.1 to 0.5 uM measured after 24 hrs by Western blot analysis. It counts as functional, cell-based. To be noted: dose 0.1-0.5 µM. Summed up: as §1
For another assay, the system named is KB. The assay is described as follows: Antiproliferative activity against human KB cells incubated for 48 hrs by SRB assay. It is filed as functional. Summed up:
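KB parental and resistant sublines kept in RPMI 1640 with 5% FBS at 37 °C, 5% CO2. Cells plated, left overnight, then given graded compound concentrations for 48 h. A time-zero plate was fixed with 10% TCA at dosing. Cells were stained with 0.4% SRB in 1% acetic acid, unbound dye washed off, bound dye dissolved in 10 mM Tris base, and absorbance read at 515 nm.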
Background: Sulforhodamine B stains cellular protein and so reports cell mass.

In assay [15] the target is T2, Tubulin (Homo sapiens). As to the kind of experiment: Induction of microtubule disruption in human KB7D cells assessed as polymerized fraction at 0.1 uM measured after 16 hrs by SDS-PAGE analysis (reference value: 26.4 to 29%). It counts as cell-based. Summed up:
as §2

For assay [16], the system named is KB7D. The assay is described as follows: Induction of apoptosis in human KB7D cells assessed as increase in cleaved PARP expression at 0.01 to 0.1 uM measured after 48 hrs by Western blot analysis. It is filed as functional, cell-based. To be noted: dose 0.01-0.1 µM. Summed up: as §1
Assay [17] has as its system KB7D. The assay is described as follows: Induction of apoptosis in human KB7D cells assessed as increase in cleaved caspase-3 expression by Western blot analysis. It counts as functional, cell-based. Summed up:
as §1

Assay [18] relates to KB-VIN. The assay is described as follows: Induction of apoptosis in human KB-VIN cells assessed as increase in cleaved caspase-3 expression at 0.1 to 0.5 uM measured after 24 hrs by Western blot analysis. It is filed as functional, cell-based. To be noted: dose 0.1-0.5 µM. An outline of the steps:
as §1

For assay [19], the system named is KB7D. The assay is described as follows: Induction of apoptosis in human KB7D cells assessed as increase in cleaved caspase-9 expression at 0.01 to 0.1 uM measured after 48 hrs by Western blot analysis. It counts as functional, cell-based. To be noted: dose 0.01-0.1 µM. An outline of the steps:
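KB-7D cells in RPMI 1640 with 5% FBS and 1% penicillin-streptomycin at 37 °C, 5% CO2, attached overnight. Treated with indicated concentrations for 24 or 48 h, lysed, and immunoblotted for cleaved caspases.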

Active and inactive are the calls of the source. No cut-off for these calls is given here.

On to `COc1ccc(S(=O)(=O)Nc2ccccc2NCc2ccc(C(=O)Nc3ccccc3N)cc2)cc1`, for which the outcome with KB-VIN [1], in the assay with KB7D [2], with KB-VIN [3], in the assay on KB-VIN [4], in the assay with KB7D [6] and in the assay with KB7D [7] was Active. Also, the result with KB-VIN [8], in the assay on KB-VIN [9], in the assay on KB-VIN [14], with KB7D [16], in the assay on KB-VIN [18] and with KB7D [19] was Active. Also, the IC50 is greater than 10 µM on Histone deacetylase 8, 1.47 µM on Histone deacetylase 2 and 1.07 µM at Histone deacetylase 1. The Activity result in the assay on KB7D [5] is “Dose-dependent effect”; at Tubulin (Homo sapiens) [10] it was 20.4%; in the assay with KB-VIN [11], “Dose-dependent effect”; in the assay with KB-VIN [12], “Dose-dependent effect”; with KB-VIN [13] it was “Dose-dependent effect”; at Tubulin (Homo sapiens) [15] it was 13.3%. Moreover, in the assay on KB7D [17], the Activity entry is “Dose-dependent effect”. The same molecule showed a GI50 in the assay on KB of 0.01 µM.

In general, IC50 refers to the concentration needed to halve the response being measured. As a reminder, the GI50 is the concentration that inhibits growth by half. Higher therefore signals lower sensitivity of the cells.
